M4 PAM – positive allosteric modulators of human muscarinic M4 receptor; P08173; CHO-K1 hM4/Gqi5, Fluo-8 calcium fluorescence, ACh EC20; 0% = ACh EC20, 100% = maximal ACh; activation, % at 3 µM; 360,000 compounds, 0.4% hits; AID 624126;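 active = activation above its plate's cutoff, the mean activation of sample wells plus 3 SD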
Target sequence (P08173 whole entry, looked up): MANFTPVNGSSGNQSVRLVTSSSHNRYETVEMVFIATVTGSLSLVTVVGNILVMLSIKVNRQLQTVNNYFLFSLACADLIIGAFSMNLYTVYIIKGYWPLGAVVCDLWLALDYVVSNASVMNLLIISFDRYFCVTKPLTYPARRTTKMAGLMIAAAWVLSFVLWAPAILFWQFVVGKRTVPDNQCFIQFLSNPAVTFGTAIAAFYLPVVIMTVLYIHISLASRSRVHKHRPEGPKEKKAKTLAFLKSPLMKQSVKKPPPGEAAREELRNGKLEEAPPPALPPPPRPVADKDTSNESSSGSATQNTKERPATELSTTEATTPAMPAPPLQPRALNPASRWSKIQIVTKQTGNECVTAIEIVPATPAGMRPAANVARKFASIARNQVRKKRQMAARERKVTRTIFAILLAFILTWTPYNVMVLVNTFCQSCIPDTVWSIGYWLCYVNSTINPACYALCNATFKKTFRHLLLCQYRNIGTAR
CHRM5 antagonist – blocks acetylcholine activation of human M5 receptor; inhibition, % at 3 µM; CHO-hM5 cells, Fluo-8 calcium fluorescence, ACh EC80; AID 624040; 360,000 compounds, 0.59% hits;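 active = inhibition above a per-plate cutoff, the mean of that plate's test compounds plus 3 SD, cut at about 27% in these data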
M5 ag – CHRM5 agonism in calcium assay; P08912; 360,000 compounds, 0.19% hits; CHO-K1 hM5 cells, Fluo-8 calcium fluorescence; 0% DMSO wells, 100% maximal acetylcholine response; activation, % at 3 µM;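 active = activation above the run's mean over test compounds plus 3 SD, cut at about 23% in these data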;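 note: signal is peak over basal fluorescence ratio across the kinetic read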
M4 ag – CHRM4 agonism in calcium assay; AID 624127; 360,000 compounds, 0.14% hits; CHO-K1 hM4/Gqi5, Fluo-8 calcium fluorescence; vehicle 0%, full acetylcholine response 100%; activation, % at 3 µM;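 active = activation above the run mean over all test wells plus 3 SD, cut at about 32% in these data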;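 note: peak over basal fluorescence ratio per well then scaled between controls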
M4 antag – blocks acetylcholine activation of human M4 receptor; P08173; CHO-hM4 cells, ACh EC80, Fluo-8 calcium fluorescence; inhibition, % at 3 µM; 360,000 compounds, 0.73% hits; AID 624125;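 active = inhibition above its plate's cutoff, the mean inhibition of sample wells plus 3 SD, cut at about 27% in these data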
M5 PAM – positive allosteric modulators of human muscarinic M5 receptor | P08912 | CHO-K1 hM5, Fluo-8 calcium, ACh EC20 PAM; 0% = ACh EC20, 100% = ACh EC100 | activation, % at 3 µM | 360,000 compounds, 0.3% hits | AID 624038;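 active = activation above the run cutoff, the mean activation of all test compounds plus 3 SD, cut at about 18% in these data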
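system = human M5 receptor in CHO-K1 cells | reagent = EC20 acetylcholine as agonist stimulus | compound dosing = single-point, 3 µM nominal | incubation = Fluo-8 loading 80 min at 37 °C plus 30 min room temperature | detection = Fluo-8 calcium dye fluorescence, kinetic read | benchmarks = low control EC20 acetylcholine (0%), high control EC100 acetylcholine (100%)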
Of the large screens only hits and unclear results are named; the others gave an inactive call; ! = repeats disagree. The list is not random: actives were taken first. Their share in the collection is about 1.9%.

Nc1cc(=O)[nH]c(SCC(=O)N2N=C(c3ccc4ccccc4c3)CC2c2ccccc2)n1 (stereo unspecified)	M4 antag 36
CC(C)C[C@@H](CNCC(=O)[C@H](C)NC(=O)c1[nH]cnc1C(=O)N[C@@H](C)CN)NC(=O)c1nc[nH]c1C(=O)N[C@@H](CC(=O)O)C(=O)O	none
CC(=O)OCc1c(C(F)(F)F)nn(C)c1Oc1cccc(C(F)(F)F)c1	none
CNS(=O)(=O)c1cc(-c2nnc(Nc3ccc(CC(N)=O)cc3)c3ccccc23)ccc1C	none
O=C(O)c1cccc(-n2c(-c3cnccn3)n[nH]c2=S)c1	M5 PAM 18
COc1ccc(Oc2c(OC)cc([N+](=O)[O-])c3ncccc23)cc1	none
CCCS(=O)(=O)NC(=O)C1(C)CCN(C(=O)c2cccc(C)c2C)C1 (stereo unspecified)	M4 PAM 19
CC(C)(C)c1ccc(S(=O)(=O)N2CCC(O)(c3ccc(Cl)cc3)CC2)cc1	CHRM5 antagonist 30
Cc1cc(C)c(S(=O)(=O)Cc2ccccc2)c(OC(C)C)n1	none
CC(N)c1csc(Nc2ncccn2)n1 (stereo unspecified)	none
COc1ccc(S(=O)(=O)n2c(N)nc3ccccc32)cc1	CHRM5 antagonist 69, M4 antag 73
CN1C[C@@H]2C(c3ccccc3)C3(c4ccc(C#N)cc4)CC2(C3)[C@H]1c1ccccc1 (stereo partly specified)	none
CCCCCN(C(=O)CCC(=O)OCC(=O)Nc1cccc(CC)c1)c1c(N)n(CCCC)c(=O)[nH]c1=O	none
O=C(NC(=S)N1CCCCC1c1cccnc1)c1ccc(F)cc1 (stereo unspecified)	none
CCN(CC(=O)Nc1cc(Cl)ccc1C)C(=O)C1CCN(c2ncnc3sc(C)c(C)c23)CC1	CHRM5 antagonist 27.3
NS(=O)(=O)c1ccc(CNC(=O)c2cc(-c3cccs3)nc3ccccc23)cc1	M4 antag 30
CC[C@@H](NCCCn1ccc(NC(=O)OCc2ccccc2)nc1=O)c1ccccc1	none
CCCNC(=O)C1(C)CCCN(C(=O)c2ccccc2OC)C1 (stereo unspecified)	none
Cn1c(=O)c2c(nc(Sc3ncnn3CC(=O)N3CCOCC3)n2C)n(C)c1=O	none
O=C(Nc1ccc(F)cc1)c1cc(-c2ccncc2)nc2c(Cl)cccc12	none
CCc1ccc(NC(=O)C2CCN(S(=O)(=O)c3ccc4c(c3)NC(=O)C(C)S4)CC2)cc1 (stereo unspecified)	CHRM5 antagonist 34
CC(C)(C)[C@H]1C=C(C(=O)N2CCN(Cc3ccc4c(c3)OCO4)CC2)O[C@@H](OCCCCO)C1	M5 PAM 20
Cc1noc(C)c1COc1ccc(C(=O)Nc2cccnc2)cc1	M4 antag 32.4
CCCS(=O)(=O)NC(=O)C1(C)CCN(C(=O)c2cncc(Br)c2)C1 (stereo unspecified)	none
O=C(c1ccc(N2CCN(C(=O)c3ccc(F)c(F)c3)CC2)cc1)c1cccc(F)c1	none
OC(c1cccc(Cl)c1)c1nc(-c2csc3ccccc23)cs1 (stereo unspecified)	none
CC(=O)c1ccc(N2CCC(c3cc(-c4ccc(Cl)cc4Cl)n[nH]3)CC2)c([N+](=O)[O-])c1	M4 antag 34
COCC(=O)NNS(=O)(=O)c1ccccc1[N+](=O)[O-]	M5 PAM 19.7
COCCCN(C(C)=O)c1nc(-c2ccccc2)cs1	M4 PAM 44
COc1ccc(NC(=O)Nc2ccc(OCC(=O)N3CCOCC3)cc2)cc1OC	none
CC1=NNC(=O)/C1=C\c1cn(-c2ccccc2)nc1-c1ccc(F)cc1	CHRM5 antagonist 50
O=C(O)CCC(C(=O)O)N1C(=O)C2C3CCC(C3)C2C1=O (stereo unspecified)	none
O=C(NC1CCCCC1)C(c1ccc(F)cc1)N(C(=O)c1csnn1)C1CC1 (stereo unspecified)	M4 PAM 19
COc1cc(C)ccc1S(=O)(=O)NC(=O)C1(C)CCN1C(=O)Cc1ccc(Cl)cc1Cl (stereo unspecified)	none
COc1ccc(-c2nc(N3CCCCCC3)sc2C(=O)c2ccccc2)cc1	M4 antag 33.1
CCS(=O)(=O)c1ncc(Cl)c(C(=O)Nc2ccc(S(=O)(=O)N3CCC(C)CC3)cc2)n1	M4 antag 47
C[C@H]1COC[C@@H](C/C=C/c2ccccc2)N1c1ccccc1	none
O=S1(=O)[C@H]2C[C@@H]3C=C[C@@]2(CN1Cc1ccccc1F)O3	none
O=C(Oc1ccccc1O)c1cccc2ccccc12	none
CC[N+](C)(C)CCN(Cc1ccc(Cl)cc1)c1ccccn1	CHRM5 antagonist 47
COc1cc(/C=C2\SC(=O)N(c3cccc(Cl)c3)C2=O)cc([N+](=O)[O-])c1O	M4 PAM 23
CCCNS(=O)(=O)c1ccc(OCC(=O)Nc2ccc3c(c2)OCO3)cc1	M4 antag 45
CCn1c(/N=C/c2ccccc2O)nc2ccccc21	none
C=CCCCCCCCCC(=O)Nc1ncccn1	none
CC(=O)Nc1ccc2c(c1)C(=Nc1cccc(C)c1)c1ccccc1-2	M4 PAM 15.9
Cc1nc2sc(C(c3ccc(Cl)cc3)N3CC(C)OC(C)C3)c(O)n2n1 (stereo unspecified)	M4 PAM 17
CC(C)OC(=O)c1cc(C(=O)c2cc(F)ccc2O)coc1=N	none
Cc1nc(NC(=O)c2ccco2)sc1-c1csc(Nc2ccc(Cl)cc2)n1	M5 ag 43
CN(C)c1ccc(/C=N/NC(=S)NCc2ccccc2)cc1	none
Cc1nn(-c2ccccc2)c(N)c1Sc1cccc([N+](=O)[O-])c1	none
O=[N+]([O-])c1ccccc1CCc1ccccc1[N+](=O)[O-]	none
CCN(CC)c1ccc(/C=N/Nc2nn[nH]n2)cc1	M5 PAM 19
c1cc2c3c(cccc3c1)C(N1CCOCC1)=N2	none
COc1ccc2sc(C)nc2c1NC(C)=O	none
Cc1noc(C)c1C(=O)Nc1ccc(S(=O)(=O)N2CCCCC2)cc1	M4 PAM 16
O=c1c2ccccc2nc2n1CCCCC2	none
COc1ccc(CNC(=O)c2sc(=O)n(Cc3ccc(C)cc3)c2C)cc1OC	none
NCCCCCc1nnc(SCc2ccccc2Cl)o1	CHRM5 antagonist 28
Cc1ccc(N2CCN(C(=O)C(=O)c3ccc(F)c(F)c3)CC2)cc1	none
COc1cc(CSc2nnnn2-c2ccc(C)cc2)cc(OC)c1OC	CHRM5 antagonist 31

Screens (PubChem)
